Reference: paper PMC5538437 (Genes & Development, 2017)

Experiments:
[1] = test system: R-Luc-6xMS2-A95-MALAT1 reporter; assay: Tethering assay, R-Luc-6xMS2-A95-MALAT1 reporter, HEK293T cells; type: cell-based, human; settings: MS2-HA-GYF2, HEK293T cells
Summary of the method: (§1)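 HEK293T cells transfected with 0.25 µg F-Luc-GFP control plasmid, 0.5 µg R-Luc-6xMS2-A95-MALAT1 reporter (or R-Luc-A95-MALAT1, lacking MS2 sites), 0.25 µg GFP-MBP, and 0.3 µg MS2-HA or 1 µg MS2-HA-GYF2 (wild type or canonical mutant) plasmid. Dual luciferase read 2 d post-transfection. R-Luc normalized to F-Luc, set to 100% for MS2-HA. Mean ± SD of three independent experiments.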

[2] = test system: R-Luc-ARE-A90-MALAT1 reporter; type: cell-based, human; settings: λN-HA-TTPΔNIM with GFP-GYF2 and/or λN-HA-4EHP, GYF1/2-null HEK293T cells
Summary of the method: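 Wild-type and GYF1/2-null HEK293T cells received 1 µg R-Luc-ARE-A90-MALAT1 reporter and 0.25 µg F-Luc-GFP control. Where indicated, they also received 50 ng λN-HA-TTPΔNIM, 0.2 µg GFP-MBP, 1 µg GFP-GYF2 (wild type or C*) and 0.5 µg λN-HA-4EHP. Dual luciferase was measured 2 d post-transfection. R-Luc/F-Luc was set to 100% without TTP for each cell line.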

[3] = molecular target: T1, 4EHP–GYF2 (35–105) complex (Homo sapiens, UniProt O60573+Q6Y7W6); assay: ITC, m7GpppG cap analog vs 4EHP–GYF2 complex; type: binding; settings: 20 mM HEPES pH 7.5, 200 mM NaCl
T1 sequence (O60573 52-234): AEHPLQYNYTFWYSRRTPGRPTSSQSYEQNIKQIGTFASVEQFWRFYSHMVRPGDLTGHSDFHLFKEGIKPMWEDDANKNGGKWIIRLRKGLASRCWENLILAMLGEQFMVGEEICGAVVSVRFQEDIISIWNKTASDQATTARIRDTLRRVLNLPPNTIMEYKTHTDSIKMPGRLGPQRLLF
T1 sequence (Q6Y7W6 35-105 partner limits assumed): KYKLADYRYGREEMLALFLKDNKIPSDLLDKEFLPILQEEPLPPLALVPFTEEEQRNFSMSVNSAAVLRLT

[4] = molecular target: T2, 4EHP RE-LL–4E-BP1 complex (Homo sapiens, UniProt O60573, E149L/R103L); assay: Competition assay, preassembled 4EHP RE-LL–4E-BP1 complex; type: biochemical; settings: after 60 min of incubation with equimolar GYF2 fragment
T2 sequence (O60573 52-234 R103L/E149L): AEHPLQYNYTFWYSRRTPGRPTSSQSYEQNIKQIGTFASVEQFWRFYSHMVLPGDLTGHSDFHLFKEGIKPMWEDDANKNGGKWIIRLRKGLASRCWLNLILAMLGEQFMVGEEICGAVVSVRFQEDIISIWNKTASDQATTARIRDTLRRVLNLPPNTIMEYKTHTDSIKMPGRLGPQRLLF

[5] = test system: R-Luc-A95-MALAT1 reporter; assay: Tethering assay, reporter lacking the MS2-binding sites; type: cell-based, human; settings: MS2-HA-GYF2, HEK293T cells
Summary of the method: as §1

[6] = test system: R-Luc-5BoxB-A95-MALAT1 reporter; type: cell-based, human; settings: λN-HA-4EHP with GFP-MBP or GFP-GYF2, GYF1/2-null HEK293T cells
Summary of the method: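 GYF1/2-null and control HEK293T cells were seeded at 0.6 × 10^6 cells per well and lipofected. Each well received 0.25 µg F-Luc-GFP control, 0.5 µg R-Luc-5BoxB-A95-MALAT1 reporter, and 0.3 µg λN-HA or 0.7 µg λN-HA-4EHP. Cells also got 0.25 µg GFP-MBP, 1.8 µg GFP-GYF2 wild type or 1.2 µg C* mutant. Luciferases were read after 2 d. R-Luc/F-Luc was set to 100% for λN-HA. Mean ± SD, three independent experiments.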

[7] = molecular target: T3, 4EHP–4E-BP1 complex (Homo sapiens, UniProt O60573); assay: Competition assay, preassembled 4EHP–4E-BP1 complex; type: biochemical; settings: competition assay with equimolar GYF2 fragment
T3 sequence (O60573 52-234): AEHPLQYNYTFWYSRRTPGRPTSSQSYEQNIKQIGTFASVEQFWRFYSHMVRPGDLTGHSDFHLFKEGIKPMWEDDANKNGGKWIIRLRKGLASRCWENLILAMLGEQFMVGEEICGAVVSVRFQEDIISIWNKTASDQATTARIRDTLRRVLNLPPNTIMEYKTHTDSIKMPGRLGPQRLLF

Molecule	repression of MS2 reporter expression [1]	TTP-mediated repression of the ARE reporter, GYF1/2-null cells [2]	effect on 4EHP's affinity for the m7GpppG cap analog [3]	4E-BP1 displaced from 4EHP RE-LL [4] [%]	effect on reporter lacking the MS2-binding sites [5]	repression of tethered reporter by 4EHP in GYF1/2-null cells [6]	competitive advantage over 4E-BP1 for binding to 4EHP [7]
GYF2 C: GYF2 residues K35–K54, canonical 4EHP-binding region (KYKLADYRYGREEMLALFLK; UniProt Q6Y7W6 35-54, looked up, fragment)	still repressed the expression of the R-Luc-6xMS2-A95-MALAT1 reporter as efficiently as wild-type GYF2	No restoration was observed					
GYF2 C+L+NC+A: GYF2 residues K35–T105, complete 4EHP-binding region (left off: MBP, N-terminal, state not stated | GB1, C-terminal, kept) KYKLADYRYGREEMLALFLKDNKIPSDLLDKEFLPILQEEPLPPLALVPFTEEEQRNFSMSVNSAAVLRLT			did not increase the affinity of 4EHP for an m^7GpppG cap analog	40			
GYF2: Hs GIGYF2 Q6Y7W6-1, full-length (1–1299) (protein) MAAETQTLNFGPEWLRALSSGGSITSPPLSPALPKYKLADYRYGREEMLALFLKDNKIPSDLLDKEFLPILQEEPLPPLALVPFTEEEQRNFSMSVNSAAVLRLTGRGGGGTVVGAPRGRSSSRGRGRGRGECGFYQRSFDEVEGVFGRGGGREMHRSQSWEERGDRRFEKPGRKDVGRPNFEEGGPTSVGRKHEFIRSESENWRIFREEQNGEDEDGGWRLAGSRRDGERWRPHSPDGPRSAGWREHMERRRRFEFDFRDRDDERGYRRVRSGSGSIDDDRDSLPEWCLEDAEEEMGTFDSSGAFLSLKKVQKEPIPEEQEMDFRPVDEGEECSDSEGSHNEEAKEPDKTNKKEGEKTDRVGVEASEETPQTSSSSARPGTPSDHQSQEASQFERKDEPKTEQTEKAEEETRMENSLPAKVPSRGDEMVADVQQPLSQIPSDTASPLLILPPPVPNPSPTLRPVETPVVGAPGMGSVSTEPDDEEGLKHLEQQAEKMVAYLQDSALDDERLASKLQEHRAKGVSIPLMHEAMQKWYYKDPQGEIQGPFNNQEMAEWFQAGYFTMSLLVKRACDESFQPLGDIMKMWGRVPFSPGPAPPPHMGELDQERLTRQQELTALYQMQHLQYQQFLIQQQYAQVLAQQQKAALSSQQQQQLALLLQQFQTLKMRISDQNIIPSVTRSVSVPDTGSIWELQPTASQPTVWEGGSVWDLPLDTTTPGPALEQLQQLEKAKAAKLEQERREAEMRAKREEEERKRQEELRRQQEEILRRQQEEERKRREEEELARRKQEEALRRQREQEIALRRQREEEERQQQEEALRRLEERRREEEERRKQEELLRKQEEEAAKWAREEEEAQRRLEENRLRMEEEAARLRHEEEERKRKELEVQRQKELMRQRQQQQEALRRLQQQQQQQQLAQMKLPSSSTWGQQSNTTACQSQATLSLAEIQKLEEERERQLREEQRRQQRELMKALQQQQQQQQQKLSGWGNVSKPSGTTKSLLEIQQEEARQMQKQQQQQQQHQQPNRARNNTHSNLHTSIGNSVWGSINTGPPNQWASDLVSSIWSNADTKNSNMGFWDDAVKEVGPRNSTNKNKNNASLSKSVGVSNRQNKKVEEEEKLLKLFQGVNKAQDGFTQWCEQMLHALNTANNLDVPTFVSFLKEVESPYEVHDYIRAYLGDTSEAKEFAKQFLERRAKQKANQQRQQQQLPQQQQQQPPQQPPQQPQQQDSVWGMNHSTLHSVFQTNQSNNQQSNFEAVQSGKKKKKQKMVRADPSLLGFSVNASSERLNMGEIETLDDY	repressed mRNA reporter expression in tethering assays				did not repress a reporter lacking the MS2-binding sites	restored by transient expression of wild-type GFP-tagged GYF2	the auxiliary sequences afford GYF2 a competitive advantage over 4E-BP1 for binding to 4EHP
